ChEMBL document CHEMBL3286311, “Novel and high affinity fluorescent ligands for the serotonin transporter based on (s)-citalopram” (ACS Med Chem Lett, 2014)
Calls of active or inactive are those of the source. The calls are words filed in the database; no cut-off is given here.

Experiments:
[1] = target: T1, Sodium-dependent noradrenaline transporter (Homo sapiens, UniProt P23975); test: Inhibition of 2,5,6-[3H]-dopamine uptake at human NET expressed in African green monkey COS7 cells at 10 uM incubated for 10 mins prior to radioligand addition measured after 5 mins by scintillation counting analysis; type: cell-based; conditions: COS-7
T1 sequence (P23975 whole entry): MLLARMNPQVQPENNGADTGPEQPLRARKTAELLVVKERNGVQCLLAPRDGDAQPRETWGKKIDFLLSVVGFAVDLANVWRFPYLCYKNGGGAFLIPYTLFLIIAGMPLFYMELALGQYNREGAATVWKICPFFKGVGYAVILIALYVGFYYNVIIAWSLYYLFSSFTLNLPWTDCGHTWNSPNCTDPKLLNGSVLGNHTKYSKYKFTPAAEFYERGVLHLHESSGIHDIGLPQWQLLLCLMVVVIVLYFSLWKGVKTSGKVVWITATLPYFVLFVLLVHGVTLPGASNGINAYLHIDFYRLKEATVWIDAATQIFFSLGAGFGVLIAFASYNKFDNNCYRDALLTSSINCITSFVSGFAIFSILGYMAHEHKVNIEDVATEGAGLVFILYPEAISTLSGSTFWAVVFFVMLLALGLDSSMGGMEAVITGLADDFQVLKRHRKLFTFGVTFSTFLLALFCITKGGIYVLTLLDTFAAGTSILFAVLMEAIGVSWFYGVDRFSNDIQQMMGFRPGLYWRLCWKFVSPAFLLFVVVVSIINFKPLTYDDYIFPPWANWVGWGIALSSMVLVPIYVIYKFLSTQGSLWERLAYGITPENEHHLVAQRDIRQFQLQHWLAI

[2] = target: T2, Sodium-dependent dopamine transporter (Homo sapiens, UniProt Q01959); test: Inhibition of 2,5,6-[3H]-dopamine uptake at human DAT expressed in African green monkey COS7 cells at 10 uM incubated for 10 mins prior to radioligand addition measured after 5 mins by scintillation counting analysis; type: cell-based; conditions: COS-7
T2 sequence (Q01959 whole entry): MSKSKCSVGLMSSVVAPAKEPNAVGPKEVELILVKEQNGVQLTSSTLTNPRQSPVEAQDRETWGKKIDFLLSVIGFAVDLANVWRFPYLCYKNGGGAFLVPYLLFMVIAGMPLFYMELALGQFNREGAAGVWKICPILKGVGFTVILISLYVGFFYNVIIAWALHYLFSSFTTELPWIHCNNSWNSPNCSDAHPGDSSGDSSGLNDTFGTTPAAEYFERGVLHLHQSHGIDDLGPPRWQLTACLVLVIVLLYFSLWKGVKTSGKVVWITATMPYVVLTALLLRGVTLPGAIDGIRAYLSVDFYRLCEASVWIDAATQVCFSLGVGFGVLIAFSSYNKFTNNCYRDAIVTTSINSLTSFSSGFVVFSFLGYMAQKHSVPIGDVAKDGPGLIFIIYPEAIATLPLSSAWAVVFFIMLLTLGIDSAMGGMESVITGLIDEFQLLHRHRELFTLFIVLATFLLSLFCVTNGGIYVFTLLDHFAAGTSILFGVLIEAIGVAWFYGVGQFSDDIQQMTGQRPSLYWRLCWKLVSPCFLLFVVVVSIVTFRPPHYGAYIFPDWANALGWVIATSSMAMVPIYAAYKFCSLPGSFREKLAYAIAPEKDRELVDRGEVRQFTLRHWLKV

[3] = target: T3, Sodium-dependent serotonin transporter (Homo sapiens, UniProt P31645); test: Displacement of [3H]-S-citalopram from human SERT expressed in African green monkey COS7 cells incubated for 10 mins prior to [3H]-S-citalopram addition measured after 2 hrs by scintillation counting analysis; type: cell-based, COS-7
In short: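 Competition binding at hSERT in transiently transfected COS7 cells with [3H]-S-citalopram (2 nM) as radioligand. IC50 came from nonlinear regression and was converted to Ki using a Kd for [3H]-S-citalopram determined in parallel. SE interval is from pKi ± SE. Values are means of three to four experiments, each in triplicate.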
Target sequence in this assay (P31645 whole entry): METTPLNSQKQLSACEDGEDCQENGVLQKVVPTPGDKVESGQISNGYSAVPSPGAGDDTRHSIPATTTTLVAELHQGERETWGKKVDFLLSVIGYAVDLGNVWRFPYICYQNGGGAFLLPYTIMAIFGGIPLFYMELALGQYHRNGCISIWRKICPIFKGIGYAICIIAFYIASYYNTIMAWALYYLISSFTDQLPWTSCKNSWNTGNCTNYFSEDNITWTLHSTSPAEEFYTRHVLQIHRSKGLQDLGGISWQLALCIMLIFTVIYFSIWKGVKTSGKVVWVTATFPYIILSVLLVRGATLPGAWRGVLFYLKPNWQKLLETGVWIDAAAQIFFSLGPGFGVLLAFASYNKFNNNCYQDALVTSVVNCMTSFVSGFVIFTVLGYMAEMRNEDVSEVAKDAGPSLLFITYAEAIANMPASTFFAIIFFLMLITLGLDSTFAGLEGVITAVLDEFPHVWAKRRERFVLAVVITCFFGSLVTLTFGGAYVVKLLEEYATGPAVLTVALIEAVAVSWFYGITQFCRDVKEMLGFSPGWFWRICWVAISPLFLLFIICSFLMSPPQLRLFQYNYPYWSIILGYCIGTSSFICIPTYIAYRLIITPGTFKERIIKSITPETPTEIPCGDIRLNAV

[4] = target: T3, Sodium-dependent serotonin transporter; test: Inhibition of 5-hydroxy[3H]tryptamine uptake at human SERT expressed in African green monkey COS7 cells incubated for 10 mins prior to radioligand addition measured after 5 mins by scintillation counting analysis; type: cell-based, COS-7
Target sequence in this assay (P31645 whole entry): as above

[5] = target: T2, Sodium-dependent dopamine transporter; test: Inhibition of 2,5,6-[3H]-dopamine uptake at human DAT expressed in African green monkey COS7 cells incubated for 10 mins prior to radioligand addition measured after 5 mins by scintillation counting analysis; type: cell-based, COS-7
In short: (§1)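 Uptake inhibition in transiently transfected COS7 cells, with 2,5,6-[3H]dopamine as substrate for both DAT and NET. IC50 came from nonlinear regression. Ki was calculated using the dopamine KM, which was determined in parallel. Values are means of three to four repeats, each in triplicate, with SE interval from pKI ± SE.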

[6] = target: T1, Sodium-dependent noradrenaline transporter; test: Inhibition of 2,5,6-[3H]-dopamine uptake at human NET expressed in African green monkey COS7 cells incubated for 10 mins prior to radioligand addition measured after 5 mins by scintillation counting analysis; type: cell-based, COS-7; in short: as §1
[7] = target: T3, Sodium-dependent serotonin transporter; test: Binding affinity to N-terminal EGFP-tagged SERT (unknown origin) expressed in HEK293 cells at 20 nM by confocal laser scanning microscopy; type: cell-based; conditions: TDE = time-dependent effect
In short: (§2)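 Live confocal imaging of HEK293 cells transiently expressing SERT with an N-terminal EGFP tag. Cells were incubated at room temperature with 20 nM ligand and imaged at 0, 1, 5, 10 or 20 min. Rhodamine signal was compared with the EGFP signal and merged with a transmission image. Paroxetine (100 μM) was coincubated as the specificity control. Three identical experiments were run.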
Target sequence in this assay (P31645 whole entry, looked up): as the sequence (P31645 whole entry) above

[8] = target: T3, Sodium-dependent serotonin transporter; test: Binding affinity to N-terminal EGFP-tagged SERT (unknown origin) expressed in HEK293 cells at 20 nM after 10 mins by confocal laser scanning microscopy in presence of SERT inhibitor paroxetine; type: cell-based; in short: as §2
Target sequence in this assay (P31645 whole entry, looked up): as the sequence (P31645 whole entry) above

[9] = target: T3, Sodium-dependent serotonin transporter; test: Binding affinity to N-terminal EGFP-tagged SERT (unknown origin) expressed in HEK293 cells at 20 nM after 10 mins by confocal laser scanning microscopy; type: cell-based; in short: as §2
Target sequence in this assay (P31645 whole entry, looked up): as the sequence (P31645 whole entry) above

[10] = target: T3, Sodium-dependent serotonin transporter; test: Selectivity ratio of ZP455 Ki to compound Ki for human SERT
Target sequence in this assay (P31645 whole entry, looked up): as the sequence (P31645 whole entry) above

In the case of `CN(C)CCC[C@@]1(c2ccc(F)cc2)OCc2cc(C#N)ccc21`, the inhibition [1] is reported as “inactive” and the inhibition [2] is reported as “inactive”.
In the case of `CCN(CC)c1ccc2c(-c3ccc(S(=O)(=O)NCCCCCC(=O)NCCCN(C)CCC[C@@]4(c5ccc(F)cc5)OCc5cc(C#N)ccc54)cc3S(=O)(=O)[O-])c3ccc(=[N+](CC)CC)cc-3oc2c1`, the Ki [3] is reported as 11 nM, the inhibition [1] is reported as “inactive” and the Ki [4] is reported as 140 nM. The inhibition [2] was “inactive”.
In the case of `CCN(CC)c1ccc2c(-c3ccc(S(=O)(=O)NCCCCCC(=O)NCCN4C5CCC4[C@@H](C(=O)OC)[C@@H](c4ccc(Cl)c(Cl)c4)C5)cc3S(=O)(=O)[O-])c3ccc(=[N+](CC)CC)cc-3oc2c1` (stereo not given in full), the Ki [5] is reported as 20 nM, the Ki [6] is reported as 91 nM and the Ki [4] is reported as 94 nM.
In the case of `CCN(CC)c1ccc2c(-c3ccc(S(=O)(=O)NCCCCCC(=O)NCCCCCN(C)CCC[C@@]4(c5ccc(F)cc5)OCc5cc(C#N)ccc54)cc3S(=O)(=O)[O-])c3ccc(=[N+](CC)CC)cc-3oc2c1`, the Ki [3] is reported as 180 nM, the inhibition [1] is reported as “inactive” and the Ki [4] is reported as 250 nM. For the same molecule, the inhibition [2] was “inactive”.
For `CCN(CC)c1ccc2c(-c3ccc(S(=O)(=O)NCCCCCC(=O)NCCCc4ccc5c(c4)CO[C@@]5(CCCN(C)C)c4ccc(F)cc4)cc3S(=O)(=O)[O-])c3ccc(=[N+](CC)CC)cc-3oc2c1`, the Ki [3] was 11 nM, the inhibition [1] was “inactive” and the Ki [4] was 37 nM. The inhibition [2] was “inactive”.
With `CCN(CC)c1ccc2c(-c3ccc(S(=O)(=O)NCCCCCC(=O)NCc4ccc5c(c4)CO[C@@]5(CCCN(C)C)c4ccc(F)cc4)cc3S(=O)(=O)[O-])c3ccc(=[N+](CC)CC)cc-3oc2c1` the Activity [7] was “tde”, the Activity [8] was “inactive” and the Activity [9] was “Active”. The Ki [3] was 3 nM, the inhibition [1] was “inactive” and the Ki [4] was 34 nM. For the same molecule, the Ratio Ki [10] was 75 and the inhibition [2] was “inactive”.
